Each structure is given as a SMILES string. Activity calls are given as the source filed them. The rule behind the calls is not given here.

Common to all, as to type: functional, cell-based
One test deals with HeLa. Put plainly: Cytotoxicity agaisnt human HeLa cells by SRB assay. An outline of the steps: (§1)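 IC50 from three independent experiments; growth inhibition read by SRB (adherent lines) or MTT (HL60, K562).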
In a further test the test system is HL-60. Kind of test: Cytotoxicity against human HL60 cells by MTT assay. The essentials: as §1
Background: Tetrazolium assays rely on reduction of a dye to a coloured formazan, in cell work by metabolically active cells.

The subject of test [1] is MDA-MB-231. Put plainly: Reduction of hypoxia-induced HIF1alpha accumulation in human MDA-MB-231 cells at 10 uM by Western blotting analysis. An outline of the steps: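 MDA-MB-231 cells (5 × 10⁵) treated at 10 µM, held in hypoxia (1% O₂) for 10 h, then lysed in 1× SDS loading buffer (pH 6.8 Tris–HCl, DTT, SDS) and boiled. Equal lysate amounts run on 10% SDS–PAGE, transferred to nitrocellulose, probed for HIF-1α and β-actin with HRP secondary antibodies, detected by ECL. Representative of three independent experiments.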
(In western blotting, separated proteins are transferred to a membrane and probed.)

Another test concerns KB. Kind of test: Cytotoxicity agaisnt vincristine-resistant human KB cells by SRB assay. The essentials: as §1
For orientation: The SRB assay estimates cell density from bound dye.

For test [2], the system named is MDA-MB-231. Kind of test: Cytotoxicity agaisnt human MDA-MB-231 cells by SRB assay. The essentials: as §1
Another test deals with HCT-116. Kind of test: Cytotoxicity agaisnt human HCT116 cells by SRB assay. An outline of the steps: as §1
The test system of the next test is A549. Put plainly: Cytotoxicity agaisnt human A549 cells by SRB assay. An outline of the steps:
as §1

Test [3] can be described thus: Cytotoxicity agaisnt human Rh30 cells by SRB assay. The conditions noted are these: SJRH30. An outline of the steps:
as §1

Test [4] can be described thus: Cytotoxicity agaisnt human KB-3-1 cells by SRB assay. The essentials:
as §1

The next test deals with HT-29. Put plainly: Cytotoxicity agaisnt human HT29 cells by SRB assay. The essentials: as §1
The subject of a further test is K562. Kind of test: Cytotoxicity agaisnt human K562 cells by MTT assay. An outline of the steps:
as §1

For orientation: IC50 means the concentration at which inhibition is half-maximal. The low end stands for inhibition by little substance, the high end for a need for much substance. With `COc1ccc(S(=O)(=O)NC(C)C2=CC(=O)c3c(O)ccc(O)c3C2=O)c(OC)c1` (centres undefined), the IC50 in the test with HeLa was found to be 19.5 µM; in the test with HL-60, 0.5 µM.

Compound `CC(C)C(NS(=O)(=O)c1ccc(F)cc1)C1=CC(=O)c2c(O)ccc(O)c2C1=O` (centres undefined) registered an IC50 in the test with HeLa of 6.65 µM.

Consider `CC(NS(=O)(=O)c1cccc(Br)c1)C1=CC(=O)c2c(O)ccc(O)c2C1=O` (centres undefined), for which the IC50 with HeLa stood at 6.35 µM; with HL-60 it was 0.16 µM. For the same compound, the outcome in the test with MDA-MB-231 [1] was Active.

In the case of `CC(NS(=O)(=O)c1ccc(Cl)cc1)C1=CC(=O)c2c(O)ccc(O)c2C1=O` (centres undefined), the IC50 in the test with KB turned out to be 12.4 µM; in the test with HeLa it was 0.81 µM; in the test with HL-60, 0.25 µM; with MDA-MB-231 [2], 4.5 µM; in the test with HCT-116, 3.2 µM; with A549, 8.3 µM. For the same compound, the IC50 stood at 1.9 µM in test [3], 6.9 µM in test [4], 1.3 µM in the test on HT-29 and 19.9 µM in the test on K562. In addition, in the test on MDA-MB-231 [1], the result was Active.

On to `CC(C)=CC[C@@H](O)C1=CC(=O)c2c(O)ccc(O)c2C1=O` [SHIKONIN], for which the IC50 in the test on HeLa is 13.4 µM; in the test on HL-60, 0.44 µM. The outcome in the test with MDA-MB-231 [1] was Active.

For the compound `CC(C)C(NS(=O)(=O)c1cccc(Br)c1)C1=CC(=O)c2c(O)ccc(O)c2C1=O` (centres undefined), the IC50 in the test with HeLa was 0.86 µM; in the test with HL-60, 0.79 µM.

Take `Cc1ccc(S(=O)(=O)NC(C)C2=CC(=O)c3c(O)ccc(O)c3C2=O)cc1` (centres undefined): the IC50 in the test with HeLa turned out to be 5.34 µM; in the test on HL-60 it was 0.03 µM.

On to `COc1ccc(S(=O)(=O)NC(C2=CC(=O)c3c(O)ccc(O)c3C2=O)C(C)C)c(OC)c1` (centres undefined), for which the IC50 was determined as 2.75 µM in the test on HeLa and 0.4 µM with HL-60.

Consider `CC(=O)c1ccc(S(=O)(=O)NC(C2=CC(=O)c3c(O)ccc(O)c3C2=O)C(C)C)cc1` (centres undefined), for which the IC50 with HeLa was 3.82 µM; in the test on HL-60 it was 0.11 µM.

Consider `Cc1ccccc1S(=O)(=O)NC(C)C1=CC(=O)c2c(O)ccc(O)c2C1=O` (centres undefined), for which the IC50 in the test on HeLa was found to be 4.49 µM; with HL-60 it was 0.07 µM. In addition, the result with MDA-MB-231 [1] was Active.

As to `CC(NS(=O)(=O)c1ccccc1Br)C1=CC(=O)c2c(O)ccc(O)c2C1=O` (centres undefined), the results for the half-maximal inhibitory concentration (IC50) in the test with HeLa and in the test with HL-60 were 6.2 µM and 0.12 µM, respectively. Moreover, in the test with MDA-MB-231 [1], the result was Active.

With `CC(C)C(NS(=O)(=O)c1ccccc1Br)C1=CC(=O)c2c(O)ccc(O)c2C1=O` (centres undefined), the IC50 was 8.31 µM in the test on HeLa and 0.34 µM with HL-60.

`CC(C)C(NS(=O)(=O)c1ccc(Cl)cc1)C1=CC(=O)c2c(O)ccc(O)c2C1=O` (centres undefined) yielded an IC50 in the test with HeLa of 8.65 µM.

`CC(NS(=O)(=O)c1ccc(Br)cc1)C1=CC(=O)c2c(O)ccc(O)c2C1=O` (centres undefined): the figures for the IC50 with HeLa and in the test with HL-60 were 5.21 µM and 0.1 µM, respectively.

As for `CCOC(=O)c1ccc(S(=O)(=O)NC(C2=CC(=O)c3c(O)ccc(O)c3C2=O)C(C)C)cc1` (centres undefined), the IC50 with KB was 13.2 µM; with HeLa, 0.85 µM; in the test with HL-60, 0.15 µM; in the test on MDA-MB-231 [2], 4.7 µM; with HCT-116 it was 3.8 µM; in the test on A549, 11.4 µM. In addition, the IC50 in test [3] is 2.6 µM; in test [4] it was 11.8 µM; in the test with HT-29, 2.8 µM; in the test with K562, 18.2 µM.

Take `CC(NS(=O)(=O)c1ccc(F)cc1)C1=CC(=O)c2c(O)ccc(O)c2C1=O` (centres undefined): the IC50 was determined as 6.41 µM with HeLa and 0.09 µM with HL-60.

On to `COc1cc([C@@H]2c3cc4c(cc3[C@@H](O)[C@H]3COC(=O)[C@H]23)OCO4)cc(OC)c1O` [4'-DEMETHYLEPIPODOPHYLLOTOXIN], for which the IC50 in the test on HeLa is 0.98 µM; in the test on HL-60 it was 0.82 µM.

As to `CCOC(=O)c1ccc(S(=O)(=O)NC(C)C2=CC(=O)c3c(O)ccc(O)c3C2=O)cc1` (centres undefined), the IC50 in the test with HeLa came out at 2.26 µM; in the test with HL-60 it was 0.12 µM.

Turning to `CC(C)C(NS(=O)(=O)c1ccc(Br)cc1)C1=CC(=O)c2c(O)ccc(O)c2C1=O` (centres undefined), the IC50 in the test with HeLa came out at 7.65 µM. That is a single-digit micromolar value.

Turning to `Cc1ccccc1S(=O)(=O)NC(C1=CC(=O)c2c(O)ccc(O)c2C1=O)C(C)C` (centres undefined), the results for the IC50 with HeLa and with HL-60 were 0.79 µM and 0.19 µM, respectively.

On to `COc1ccc(S(=O)(=O)NC(C)C2=CC(=O)c3c(O)ccc(O)c3C2=O)cc1` (centres undefined), for which the IC50 in the test with HeLa is 3.76 µM; in the test with HL-60, 0.02 µM.

For `CC(=O)c1ccc(S(=O)(=O)NC(C)C2=CC(=O)c3c(O)ccc(O)c3C2=O)cc1` (centres undefined), the half-maximal inhibitory concentration (IC50) in the test on HeLa was determined as 5.76 µM; in the test with HL-60, 0.26 µM.

As to `COc1ccc(S(=O)(=O)NC(C2=CC(=O)c3c(O)ccc(O)c3C2=O)C(C)C)cc1` (centres undefined), the IC50 in the test on HeLa stood at 8.95 µM.

Compound `Cc1ccc(S(=O)(=O)NC(C2=CC(=O)c3c(O)ccc(O)c3C2=O)C(C)C)cc1` (centres undefined) came in with an IC50 in the test on HeLa of 4.85 µM.

Source of the values: ChEMBL document CHEMBL1143299, “Synthesis and biological activity of novel shikonin analogues” (Bioorg Med Chem Lett, 2009).
